Data from publication PMC12591034 (RSC Advances, 2025).

Legend:
Type in all cases: cell-based
[1] = system: NO production in LPS-stimulated RAW 264.7 macrophage cells; experiment: Inhibition of NO production in LPS-stimulated RAW 264.7 cells; conditions: Mus musculus, RAW264.7, read-out: IC50 Inhibition of NO-production
Summary of the method: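 RAW 264.7 murine macrophages were stimulated with LPS. NO release was measured as nitrite in the culture medium by the Griess reaction. Results are given as mean ± SD from three independent experiments. IC50 was estimated by curve fitting.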

[2] = system: A549 (lung) carcinoma cells; experiment: Cytotoxicity, SRB assay, A549; conditions: Homo sapiens, A549, read-out: IC50 Cytotoxicity A549
Summary of the method: (§1)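 Sulforhodamine B (SRB) cytotoxicity assay on human A549 lung, Hep-G2 liver and MCF-7 breast carcinoma cells, run alongside non-cancer HEK-293A embryonic kidney cells. Results are given as mean ± SD from three independent experiments. IC50 was estimated by curve fitting.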

[3] = system: Hep-G2 (liver) carcinoma cells; experiment: Cytotoxicity, SRB assay, Hep-G2; conditions: Homo sapiens, HepG2, read-out: IC50 Cytotoxicity Hep-G2
Summary of the method: as §1

[4] = system: MCF-7 (breast) carcinoma cells; experiment: Cytotoxicity, SRB assay, MCF-7; conditions: Homo sapiens, MCF7, read-out: IC50 Cytotoxicity MCF-7
Summary of the method: as §1

[5] = Cytotoxicity, SRB assay, HEK-293A; conditions: human, HEK-293A embryonic kidney cells (normal cells)
[6] = system: A549, Hep-G2, and MCF-7 human cancer cell lines; experiment: Cytotoxicity, SRB assay, stated across the cancer cell lines; conditions: tested cell lines
Summary of the method: as §1

C[C@H]1C(=O)CC[C@@H]2[C@]1(C)CC[C@H]1[C@@]2(C)CC[C@@]2(C)[C@@H]3CC(C)(C)CC[C@]3(C)CC[C@]12C [Compound 5, friedelin]
IC50 [1]: > 100 µM | IC50 [2]: > 100 µM | IC50 [3]: > 100 µM | IC50 [4]: > 100 µM

C[C@H]1C(=O)CC[C@@H]2[C@]1(C)CC[C@H]1[C@@]2(C)CC[C@@]2(C)[C@@H]3CC(C)(C)CC[C@]3(CO)CC[C@]12C [Compound 7, canophyllol]
IC50 [1]: 79.9 ± 1.37 µM | IC50 [2]: 39.3 ± 1.29 µM | IC50 [3]: 22.4 ± 1.01 µM | IC50 [4]: 27.4 ± 1.19 µM | IC50 [5]: 30.1 ± 1.25 µM

COC(=O)c1c(C)cc(O)c(C=O)c1O [Compound 17, methyl haematommate]
IC50 [1]: > 100 µM | IC50 [2]: > 100 µM | IC50 [3]: 80.7 ± 3.59 µM | IC50 [4]: 99.3 ± 6.83 µM | cytotoxic activity in words [6]: weakly active | IC50 [5]: 70.7 ± 4.44 µM

Cc1c2ccncc2c(C)c2c1[nH]c1ccccc12 [Ellipticine, reference compound]
IC50 [2]: 1.71 ± 0.08 µM | IC50 [3]: 1.42 ± 0.08 µM | IC50 [4]: 1.54 ± 0.04 µM | IC50 [5]: 1.34 ± 0.08 µM
